# In ChEMBL document CHEMBL5108071, “Potent and Specific Activators for Mitochondrial Sirtuins Sirt3 and Sirt5” (J Med Chem, 2022):
# The source made the active and inactive calls. The rule behind the calls is not given here.
# How the values were obtained:
# [1] = molecular target: NAD-dependent protein deacylase sirtuin-5, mitochondrial (Homo sapiens) (UniProt Q9NXA8); assay: Activation of N-terminal his-tagged human SIRT5 (34 to 302 residues) expressed in Escherichia coli assessed as fold activation at 10 to 100 uM using CPS1-succ537 as substrate in presence of NAD+; details: filed as activator, dose 10-100 µM
# NAD-dependent protein deacylase sirtuin-5, mitochondrial (Homo sapiens), sequence (Q9NXA8 37-310 limits assumed): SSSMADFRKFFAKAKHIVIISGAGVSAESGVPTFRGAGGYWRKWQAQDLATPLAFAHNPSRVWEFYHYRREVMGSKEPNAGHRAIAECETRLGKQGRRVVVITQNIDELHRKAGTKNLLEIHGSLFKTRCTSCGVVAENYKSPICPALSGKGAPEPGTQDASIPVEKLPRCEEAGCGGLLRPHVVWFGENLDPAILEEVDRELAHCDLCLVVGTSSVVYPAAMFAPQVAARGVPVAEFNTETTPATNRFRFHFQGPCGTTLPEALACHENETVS
# Outline: (§1)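 Coupled enzymatic deacylation assay (nicotinamidase/GDH-coupled, continuous): 1.5 μM recombinant Sirtuin (expressed in E. coli, Ni-NTA purified, tag removed, size-exclusion purified) with 50 μM substrate peptide and 100 μM NAD+, without or with 10 μM or 100 μM 1,4-DHP, 5% final DMSO. Activity expressed relative to no-compound control.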
# [2] = molecular target: T1, NAD-dependent protein deacetylase sirtuin-2 (Homo sapiens) (UniProt Q8IXJ6); assay: Activation of N-terminal SUMO-tagged human SIRT2 (43 to 356 residues) expressed in Escherichia coli assessed as deacetylation of substrate by measuring fold activation at 100 uM using acetylated alpha tubulin-K2 as substrate in presence of NAD+; details: filed as activator; outline: as §1
# T1 sequence (whole entry): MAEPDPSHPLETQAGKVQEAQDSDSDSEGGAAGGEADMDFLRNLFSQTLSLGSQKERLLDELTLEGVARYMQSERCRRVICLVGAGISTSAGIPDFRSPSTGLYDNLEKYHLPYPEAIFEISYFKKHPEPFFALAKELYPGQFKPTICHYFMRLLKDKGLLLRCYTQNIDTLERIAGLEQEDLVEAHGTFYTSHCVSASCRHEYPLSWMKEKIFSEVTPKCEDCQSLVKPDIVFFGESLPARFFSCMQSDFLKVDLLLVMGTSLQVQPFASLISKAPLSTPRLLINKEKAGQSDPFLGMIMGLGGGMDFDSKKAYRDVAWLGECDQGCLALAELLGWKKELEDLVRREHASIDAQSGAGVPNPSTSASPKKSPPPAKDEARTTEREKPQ
# [3] = molecular target: T2, NAD-dependent protein deacetylase sirtuin-1 (Homo sapiens) (UniProt Q96EB6); assay: Activation of N-terminal his-tagged human SIRT1 expressed in Escherichia coli assessed as fold activation at 100 uM using p53-acK381 as substrate in presence of NAD+; details: filed as activator; outline: as §1
# T2 sequence (whole entry): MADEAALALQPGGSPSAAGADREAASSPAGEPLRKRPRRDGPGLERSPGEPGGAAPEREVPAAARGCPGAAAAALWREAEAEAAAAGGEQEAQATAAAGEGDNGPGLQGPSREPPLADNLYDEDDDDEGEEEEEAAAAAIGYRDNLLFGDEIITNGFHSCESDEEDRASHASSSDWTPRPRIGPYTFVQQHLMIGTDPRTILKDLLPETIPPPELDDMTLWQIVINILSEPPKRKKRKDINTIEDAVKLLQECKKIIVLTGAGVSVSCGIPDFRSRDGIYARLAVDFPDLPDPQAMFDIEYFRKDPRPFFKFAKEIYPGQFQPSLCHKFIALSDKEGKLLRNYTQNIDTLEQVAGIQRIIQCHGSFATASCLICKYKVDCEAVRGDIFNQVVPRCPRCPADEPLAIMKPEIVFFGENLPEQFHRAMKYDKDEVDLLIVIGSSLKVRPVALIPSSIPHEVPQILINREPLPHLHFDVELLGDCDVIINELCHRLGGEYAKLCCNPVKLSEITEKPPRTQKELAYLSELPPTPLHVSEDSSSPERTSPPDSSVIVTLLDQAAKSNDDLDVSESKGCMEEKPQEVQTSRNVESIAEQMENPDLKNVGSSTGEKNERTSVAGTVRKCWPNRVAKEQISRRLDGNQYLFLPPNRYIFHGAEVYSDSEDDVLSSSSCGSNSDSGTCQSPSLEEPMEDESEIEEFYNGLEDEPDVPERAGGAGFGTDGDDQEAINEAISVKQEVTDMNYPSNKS
# [4] = molecular target: T3, NAD-dependent protein deacetylase sirtuin-3, mitochondrial (Homo sapiens) (UniProt Q9NTG7); assay: Activation of N-terminal his-tagged human SIRT3 (114 to 380 residues) expressed in Escherichia coli using ACS2-acK642 as substrate in presence of NAD+; details: filed as activator
# T3 sequence (whole entry): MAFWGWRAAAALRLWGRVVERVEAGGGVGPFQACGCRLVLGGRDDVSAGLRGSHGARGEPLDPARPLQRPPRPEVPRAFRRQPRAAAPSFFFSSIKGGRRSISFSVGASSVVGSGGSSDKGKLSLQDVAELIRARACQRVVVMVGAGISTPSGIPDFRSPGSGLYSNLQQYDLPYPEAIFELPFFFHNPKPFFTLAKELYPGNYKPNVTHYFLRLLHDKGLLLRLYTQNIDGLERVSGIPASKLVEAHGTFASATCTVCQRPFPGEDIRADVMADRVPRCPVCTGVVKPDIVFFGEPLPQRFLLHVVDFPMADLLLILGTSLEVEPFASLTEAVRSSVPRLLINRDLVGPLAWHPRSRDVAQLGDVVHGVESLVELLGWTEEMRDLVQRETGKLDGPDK
# Outline: (§2)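 Coupled continuous enzymatic assay (nicotinamidase/GDH-linked): 1.5 µM purified Sirt3 with 50 µM ACS2-acK642 peptide and 100 µM NAD+, compound at 10 µM, 100 µM or titrated, 5% DMSO final; fold deacetylation versus no-compound control.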
# [5] = molecular target: T3, NAD-dependent protein deacetylase sirtuin-3, mitochondrial (Homo sapiens); assay: Activation of N-terminal his-tagged human SIRT3 (114 to 380 residues) expressed in Escherichia coli assessed as fold activation at 10 to 100 uM using ACS2-acK642 as substrate in presence of NAD+; details: filed as activator, dose 10-100 µM; outline: as §2
# [6] = molecular target: T3, NAD-dependent protein deacetylase sirtuin-3, mitochondrial (Homo sapiens); assay: Activation of N-terminal his-tagged human SIRT3 (114 to 380 residues) expressed in Escherichia coli at 100 uM using ACS2-acK642 as substrate in presence of NAD+ by Mass spectrometry assay relative to control; details: filed as activator
# Outline: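 Mass-spectrometric deacetylation assay using coupled-assay components (1.5 µM Sirt3, 50 µM peptide, 100 µM NAD+, compound 100 µM) in 50 mM Na-phosphate pH 7.8 plus 0.05 µg/µL PNCA to remove nicotinamide; product and substrate peptides quantified.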
# [7] = molecular target: NAD-dependent protein deacylase sirtuin-5, mitochondrial (Homo sapiens) (UniProt Q9NXA8); assay: Activation of N-terminal his-tagged human SIRT5 (34 to 302 residues) expressed in Escherichia coli assessed as fold activation at more than 200 uM using CPS1-succ537 as substrate in presence of NAD+; details: filed as activator
# Outline: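 Sirt5 desuccinylation measured by coupled enzymatic assay: 1.5 µM enzyme, 50 µM CPS1-succK537 peptide, 100 µM NAD+, 5% DMSO final; compound titrated; fold activation relative to untreated reaction.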
# [8] = molecular target: T1, NAD-dependent protein deacetylase sirtuin-2 (Homo sapiens); assay: Activation of N-terminal SUMO-tagged human SIRT2 (43 to 356 residues) expressed in Escherichia coli assessed as deacetylation of substrate at 100 uM using acetylated alpha tubulin-K2 as substrate in presence of NAD+; details: filed as activator; outline: as §1
# [9] = molecular target: T3, NAD-dependent protein deacetylase sirtuin-3, mitochondrial (Homo sapiens); assay: Activation of SIRT3 in human MDA-MB-231 cells assessed as increase in GDH activity at 50 uM incubated for 4 hrs […]; format: cell-based; details: filed as activator
# Outline: (§3)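 MDA-MB-231 cells given 50 µM compound for 4 h, or 4 h then re-dosed for a further 4 h; 10^6 cells lysed, supernatant mixed with glutamate/developer mix, 3 min at 37 °C, absorbance 450 nm, buffer blank subtracted; means ± SD, Student's t-test.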
# [10] = molecular target: T2, NAD-dependent protein deacetylase sirtuin-1 (Homo sapiens); assay: Activation of N-terminal his-tagged human SIRT1 expressed in Escherichia coli assessed as fold activation at 10 to 100 uM using p53-acK381 as substrate in presence of NAD+; details: filed as activator, dose 10-100 µM; outline: as §1
# [11] = molecular target: T4, NAD-dependent protein deacetylase sirtuin-3 (Mus musculus) (UniProt Q8R104); assay: Activation of SIRT3 in mouse MEF cells assessed as fold increase in mitochondrial mass at 25 uM incubated for 24 hrs by MT-DR staining based FACS assay; format: cell-based; details: filed as activator
# T4 sequence (whole entry): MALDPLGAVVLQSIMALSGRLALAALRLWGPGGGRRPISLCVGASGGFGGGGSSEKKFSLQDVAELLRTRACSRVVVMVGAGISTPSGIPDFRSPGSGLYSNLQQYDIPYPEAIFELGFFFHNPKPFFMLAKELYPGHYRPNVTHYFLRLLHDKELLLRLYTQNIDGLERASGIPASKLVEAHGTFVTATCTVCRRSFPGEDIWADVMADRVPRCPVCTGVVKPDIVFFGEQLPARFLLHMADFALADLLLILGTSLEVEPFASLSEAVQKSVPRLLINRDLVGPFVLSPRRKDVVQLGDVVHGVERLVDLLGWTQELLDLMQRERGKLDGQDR
# Outline: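 Wild-type and Sirt3 knock-out MEFs exposed to 25 µM compound for 24 h, then stained with 10 nM MitoTracker Deep Red for 30 min at 37 °C; mitochondrial mass by FACS; mean ± SD, n = 2.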
# [12] = molecular target: T3, NAD-dependent protein deacetylase sirtuin-3, mitochondrial (Homo sapiens); assay: Activation of N-terminal his-tagged human SIRT3 (114 to 380 residues) expressed in Escherichia coli assessed as fold activation at 100 uM using ACS2-acK642 as substrate in presence of NAD+; details: filed as activator; outline: as §2
# [13] = molecular target: T3, NAD-dependent protein deacetylase sirtuin-3, mitochondrial (Homo sapiens); assay: Activation of SIRT3 in human MDA-MB-231 cells assessed as increase in FdL deacetylation activity at 50 to 100 uM incubated for 3 hrs; format: cell-based; details: filed as activator, dose 50-100 µM
# Outline: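 MDA-MB-231 cells (RPMI 1640, 10% FBS, 37 °C, 5% CO2) treated 3 h at 50 or 100 µM; 40 µg mitochondrial extract incubated with Fluor de Lys substrate 40 min 37 °C, then developer 10 min; fluorescence ex 360/em 460 nm, buffer background subtracted.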
# [14] = molecular target: T3, NAD-dependent protein deacetylase sirtuin-3, mitochondrial (Homo sapiens); assay: Activation of STAT3 protein level in human MDA-MB-231 cells assessed as STAT3 protein expression incubated for 24 hrs by Western blotting; format: cell-based; details: filed as activator
# [15] = molecular target: T3, NAD-dependent protein deacetylase sirtuin-3, mitochondrial (Homo sapiens); assay: Activation of SIRT3 in human MDA-MB-231 cells assessed as increase in GDH activity at 50 uM incubated for 8 hrs […]; format: cell-based; details: filed as activator; outline: as §3
# [16] = molecular target: T3, NAD-dependent protein deacetylase sirtuin-3, mitochondrial (Homo sapiens); assay: Activation of SIRT3 in human MDA-MB-231 cells assessed as decrease in MnSOD-Lys68 acetylation level at 50 uM incubated for 16 hrs by Western blot analysis assay; format: cell-based; details: filed as activator
# Outline: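 MDA-MB-231 cells (wild-type and Sirt3-knockdown) treated with 50 µM; 50 µg whole-cell lysate protein run on SDS-PAGE, blotted to PVDF, probed with anti-MnSOD-acK68 and anti-MnSOD, ECL detection; each blot done in triplicate.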
smiles,measurement,setting,value
CCOC(=O)C1=CN(C(=O)c2cc(OC)c(OC)c(OC)c2)C=C(C(=O)OCC)C1c1cccc(N)c1,fold change (FC),[1],3
same,fold change (FC),[2],2.5
same,fold change (FC),[3],4
CCOC(=O)C1=CN(C(=O)c2cc(OC)c(OC)c(OC)c2)C=C(C(=O)OCC)C1c1ccccc1,Activity,[4],Active
same,fold change (FC),[5],5
same,Activity,[6],400%
same,fold change (FC),[7],5
same,Activity,[8],Active
same,Activity,[9],Active
CCOC(=O)C1=CN(Cc2ccccc2)C=C(C(=O)OCC)C1c1cnc2ccccc2c1,fold change (FC),[10],1.5
same,Activity,[11],Active
CCOC(=O)C1=CN(C(=O)c2ccccc2)C=C(C(=O)OCC)C1c1ccccc1,fold change (FC),[12],3.5
same,fold change (FC),[10],1.5
same,Activity,[6],300%
same,Activity,[13],Active
same,Activity,[14],Active
same,Activity,[15],Active
same,Activity,[16],Active
